In the library only some 2.1% were active in any assay of this set; here they are far more common.
EBI2 block = EBI2 (human) antagonism; EBI2 beta-arrestin recruitment, luminescence, 7a,25-OHC stimulated; AID 651636; inhibition, % at 5 µM; P32249; actives 0.81% (n = 360,000); in the data active means inhibition above about 38%;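 further: enzyme fragment complementation signal reports receptor beta-arrestin coupling in cells; 0% = agonist plus DMSO wells and 100% = wells without agonist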
APJ ag = activates the human apelin receptor APJ; CHO-K1 APJ PathHunter beta-arrestin, luminescence; 0% DMSO wells, 100% apelin; activation, % at 20 µM; actives 0.11% (n = 330,000); AID 2520;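 active means activation more than six SD over the plate average, tested at 20 µM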;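 further: 0% = DMSO alone and 100% = apelin-13 at 10 nM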
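assay system = CHO-K1 APJ beta-arrestin complementation cell line | input = cell density 1000 per well | dosing = compound 20 µM once, DMSO 1% | timing = compound 90 min 25 °C, reagent 1 h | measured by = luminescence from split beta-galactosidase complementation, Galacton Star/Emerald II substrate | read-out basis = APJ agonist activity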
CXCR6 block = CXCR6 (human) receptor inhibition | AID 602244 | inhibition, % at 20 µM | CHO-K1 PathHunter CXCR6 beta-arrestin, luminescence | actives 0.36% (n = 360,000); in the data active means inhibition above about 34%, passing the limit was not always enough;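 further: antagonist mode with CXCL16 agonist at 10 nM final; 0% = 10 nM CXCL16 with DMSO and 100% = unstimulated wells without agonist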
APJ antagonist = antagonists of human APJ apelin receptor; P35414; CHO-K1 APJ beta-arrestin complementation, luminescence; inhibition, % at 20 µM; actives 0.32% (n = 330,000);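 active means inhibition above about 40% at 20 µM, limit read from the data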;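 further: cells challenged with 10 nM apelin-13 agonist together with compound; plate controls were apelin-13 plus DMSO wells for no effect and DMSO wells lacking apelin-13 for full effect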
HTR2A ag = mouse HTR2A agonism via beta-arrestin recruitment; activation, % at 7.6 µM; CHO-K1 mHTR2A beta-arrestin complementation, luminescence; percent of 30 µM serotonin response; AID 624169; actives 0.66% (n = 360,000);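 active means activation above a run cutoff, the mean activation of all tested compounds plus 3 SD, cut at about 14% in these data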;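 further: 0% = plate median of compound wells and 100% = 30 µM serotonin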
CCR6 antagonist = antagonists of human CCR6 receptor; P51684; CHO-K1 CCR6 PathHunter beta-arrestin, luminescence, CCL20-stimulated; inhibition, % at 20 µM; actives 0.49% (n = 340,000); AID 493098;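 active means compounds whose inhibition of the agonist-driven luminescence signal at 20 µM reaches about 50%, limit read from the data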;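 further: cells stimulated with CCL20 at 14 nM final; plate controls were DMSO with CCL20 for no effect and DMSO without agonist for full effect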
Target sequence (P51684 whole entry, looked up): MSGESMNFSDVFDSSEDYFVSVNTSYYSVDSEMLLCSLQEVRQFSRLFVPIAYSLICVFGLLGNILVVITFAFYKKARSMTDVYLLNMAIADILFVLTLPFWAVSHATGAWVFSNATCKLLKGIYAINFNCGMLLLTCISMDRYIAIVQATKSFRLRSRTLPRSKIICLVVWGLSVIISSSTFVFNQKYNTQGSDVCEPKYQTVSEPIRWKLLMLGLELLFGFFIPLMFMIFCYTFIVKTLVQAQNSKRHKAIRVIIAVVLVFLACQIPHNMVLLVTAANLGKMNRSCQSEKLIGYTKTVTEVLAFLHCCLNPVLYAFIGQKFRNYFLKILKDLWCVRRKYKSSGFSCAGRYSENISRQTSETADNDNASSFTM
OPRM1 ag = OPRM1 agonism in mouse HTR2A counterscreen; activation, % at 9.3 µM; actives 5.3% (n = 2,300); U2OS OPRM1 beta-arrestin PathHunter, luminescence; DMSO 0%, DAMGO 9.3 µM 100%; shares compounds with HTR2A ag;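 active means mean activation above the mean of DMSO-only wells plus 3 SD, cut at about 0.5% in these data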
m5-HT2A ag conf = mouse HTR2A agonism confirmed; actives 19% (n = 2,300); CHO-K1 PathHunter beta-arrestin recruitment, luminescence; DMSO 0%, 30 µM serotonin 100%; AID 624381; shares compounds with HTR2A ag; activation, % at 7.6 µM;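 active means mean activation across triplicates above the hit threshold derived in the original primary screen, cut at about 15% in these data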
An asterisk follows results filed as active; . = no result given.

SMILES | EBI2 block | APJ ag | CXCR6 block | APJ antagonist | HTR2A ag | CCR6 antagonist | OPRM1 ag | m5-HT2A ag conf
CCOCCn1c(CN2CCN(CC)CC2)nc2c1c(=O)n(C)c(=O)n2C | -6 | -1 | 4 | 2 | 48* | 6 | 0 | -1
COc1cccc(CN2CCCN(S(=O)(=O)c3ccc(Br)cc3)CC2)c1 | 11 | -2 | -5 | 11 | 29* | 22 | 0 | 5
COc1ccc(NC(=O)CCCNS(=O)(=O)c2cccs2)cc1 | -13 | 2 | -9 | 5 | -4 | -13 | . | .
Cc1cc(OC(C)C(=O)N(Cc2ccco2)C2CCS(=O)(=O)C2)cc(C)c1Cl (configuration not stated) | 1 | -3 | 2 | -2 | 17* | 3 | -1 | -1
CC1(C)Oc2ccc3ccc(=O)oc3c2/C(=C/Nc2cccc(O)c2)C1=O | -1 | 3 | 9 | 3 | 17* | 8 | 0 | 4
CC(=O)c1ccc(OCC(O)CN2CCN(c3ccccn3)CC2)cc1 (configuration not stated) | 6 | -2 | -3 | -3 | 37* | -4 | -1 | 92*
COc1ccc2c(c1)CCCC21NC(=O)N(CC(=O)NCc2cccs2)C1=O (configuration not stated) | 4 | 1 | 7 | -11 | 19* | -2 | 0 | 1
CCS(=O)(=O)c1nc(S(=O)(=O)c2ccc(C)cc2)c(N2CCCCCC2)s1 | 3 | . | 2 | . | 15* | . | -1 | -4
Cn1nc(-c2ccc(Cl)cc2)c2cc(C(=O)N3CCN(c4ccccc4)CC3)sc21 | 15 | 1 | -2 | 12 | -6 | 8 | . | .
Cc1cccc(C(C)C)c1NC(=O)COC(=O)CN1C(=O)C2CC=CCC2C1=O (configuration not stated) | -19 | -3 | 7 | 10 | 20* | 11 | 0 | 6
CCCN1CCN(C(=S)Nc2ccc(S(N)(=O)=O)cc2)CC1 | -10 | -2 | -6 | 3 | 16* | 7 | -1 | -1
N#C/C(=C\c1ccc(O)c(O)c1)C(=O)N1CCCC1 | 8 | -1 | 20 | 22 | -6 | 19 | . | .
Cc1ccc2nc(Cl)cc(=O)n2c1 | -10 | . | -1 | . | -5 | -6 | . | .
O=C(Cc1c[nH]c2ccccc12)NCc1ccc(Cl)cc1 | 32 | 0 | 4 | -5 | -1 | 2 | . | .
COc1ccccc1N1CCN(C(=O)CSc2nc3ccccc3[nH]2)CC1 | -2 | 2 | -4 | -3 | 15* | 6 | 0 | 0
CN(C)c1ccc(NC(=O)c2sc(SCC(=O)Nc3ccc(Br)cc3)nc2N)cc1 | 0 | 2 | -6 | 8 | -4 | -8 | . | .
Nc1ccc(N(CCO)CCO)cc1 | -7 | 3 | -11 | -16 | 5 | -10 | . | .
CC1CN(CC(=O)NCc2ccccc2)CC(C)O1 (configuration not stated) | 4 | -4 | 7 | 6 | 15* | -20 | 0 | 1
Cc1ccc(C(C)C)c(OCc2ccc(C(=O)N/N=C/c3ccc(O)cc3O)cc2)c1 | -3 | . | 7 | . | 1 | 0 | . | .
O=C(O)c1cc2ccccc2c(N=Nc2cccnc2)c1O | 12 | -6 | 18 | -1 | -9 | 26 | . | .
CCOc1cccc(/C=C/c2ccc3cccc(O)c3n2)c1O | 8 | -6 | 24 | 12 | -5 | 49 | . | .
O=C1C(=O)c2ccccc2C(O)=C1c1cccc([N+](=O)[O-])c1 | 3 | -8 | 18 | 32 | 20* | 35 | -1 | -5
CCc1ccccc1NC(=O)N1CCc2ccccc21 | -8 | -3 | 7 | -12 | 17* | 5 | -1 | -4
Cc1c(C2(O)CCCCC2)[nH]c2cc(C(F)(F)F)ccc12 | -33 | 4 | -17 | -20 | 19* | 23 | 1.0* | -1
O=C(CSc1ccc2nnc(-c3cccnc3)n2n1)Nc1ccc(F)cc1F | 1 | -2 | -3 | -39 | -4 | 12 | . | .
SMILES | EBI2 block | APJ ag | CXCR6 block | APJ antagonist | HTR2A ag | CCR6 antagonist | OPRM1 ag | m5-HT2A ag conf
CC(C)Cc1cc(C(=O)Nc2sc3c(c2C#N)CCCC3)no1 | -4 | 5 | 0 | 1 | 6 | 25 | . | .
CC(=O)N1CC(C)Sc2ccc(S(=O)(=O)NC(C)c3ccccc3)cc21 (configuration not stated) | -4 | 8 | -12 | -7 | 9 | -4 | . | .
O=C(c1ccco1)N1CCN(Cc2ccc(Br)cc2)CC1 | -1 | -5 | -5 | -4 | 15* | 7 | 0 | 90*
CCn1cc(CN2CCC(C(=O)Nc3ccc(Oc4ccccc4F)cc3)CC2)cn1 | -17 | . | -11 | . | 15* | . | -1 | -6
Cc1cc(OC(=O)c2cccc(F)c2)c([N+](=O)[O-])c(=O)[nH]1 | -2 | -4 | 2 | 16 | 15* | -3 | 0 | -3
CCOC(=O)[C@H]1[C@H]2COc3ccc(C)cc3[C@@H]2N2C(=O)CN(Cc3ccc(C)cc3)C(=O)[C@@]12C | 8 | -3 | 7 | 12 | 3 | -4 | . | .
CC(=O)Nc1ccc(NC(=O)C(C)OC(=O)CNS(=O)(=O)/C=C/c2ccc(C)cc2)cc1 (configuration not stated) | 5 | -4 | 4 | -5 | 4 | 1 | . | .
CCOC(=O)C(C(=O)N(C)C)c1ncc(C(F)(F)F)cc1Cl (configuration not stated) | -6 | 1 | 3 | 10 | 19* | 15 | -1 | 2
CCC(C)C(NC(=O)c1ccccc1)C(=O)N1CCN(C(=O)c2ccccc2)CC1 (configuration not stated) | -14 | . | 1 | . | 7 | . | . | .
O=C(Nc1ccc2oc(-c3cccnc3)nc2c1)c1ccco1 | -1 | -2 | -3 | -13 | 15* | -6 | -1 | -3
Cc1ccc(S(=O)(=O)N2CCN(CCc3ccccc3)CC2)c(C)c1 | 11 | -1 | 5 | 6 | -7 | -9 | . | .
CC(CCc1ccccc1)NC(=O)COC(=O)c1ccc(NC(=O)CC#N)cc1 (configuration not stated) | -5 | -4 | -3 | 4 | -3 | 18 | . | .
COC(=O)C1=C(CS(=O)(=O)c2cc(Cl)ccc2OC)NC(=O)NC1c1ccc(O)c(OC)c1 (configuration not stated) | 3 | 0 | -2 | 1 | 15* | 8 | -1 | 1
COc1ccc(/C(C)=N/NC(=O)CNC(=O)/C=C\c2ccccc2)c(OC)c1 | 6 | 8 | -8 | -60 | -6 | -5 | . | .
Cc1ccc(C(=O)NNC(=S)NC(=O)c2ccco2)cc1 | 10 | -1 | 23 | 22 | -4 | 43 | . | .
CC(C)C[C@H](NC(=O)c1[nH]cnc1C(=O)Nc1ccccc1)C(=O)OC(C)(C)C | -19 | 0 | 17 | 14 | 16* | 13 | 0 | -6
CC(C)Oc1ccc(S(=O)(=O)N2CCOCC2)cc1NC(=O)CC1OC(=O)c2ccccc21 (configuration not stated) | 2 | -2 | 5 | 21 | 16* | 2 | 0 | 0

High-throughput results (PubChem BioAssay)
